Results taken from ChEMBL document CHEMBL1938284, “Synthesis and biological activity of novel organoselenium derivatives targeting multiple kinases and capable of inhibiting cancer progression to metastases” (Eur J Med Chem, 2012).
Active and inactive are the calls of the source. The calls are words filed in the database; no cut-off is given here.

Assays:
MDA-MB-231 [1] = experiment: Antitumor activity against human MDA231 cells xenografted in SCID mouse assessed as tumor growth inhibition at 60 mg/kg, ip administered 3 times a week for a total of 9 doses measured on day 40; format: functional, organism-based; design: dose 60 mg/kg
Method in brief: (§1)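 Female SCID mice, 6 per group, given 1.5 million MDA-231-M2 cells into the mammary fat pad. Once tumours were palpable, vehicle or compound was given at 60 mg/kg IP 3 times weekly for 9 injections. Mice sacrificed on day 40. Lungs fixed in 10% Bouin's and surface metastases counted by stereomicroscope. Primary tumour volume also recorded. Groups compared to vehicle by unpaired Student t test.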

Cancer cell lines = experiment: Antitumor activity against human MDA231 cells xenografted in SCID mouse assessed as inhibition of lung metastases of cancer cells at 60 mg/kg, ip administered 3 times a week for a total of 9 doses measured on day 40 by stereomicroscopic analysis; format: functional, organism-based; design: dose 60 mg/kg; method in brief: as §1
MDA-MB-231 [2] = experiment: Antiangiogenic activity in human MDA231 cells assessed as inhibition of cell migration at 10 uM after 12 to 24 hrs by wound healing migration assay; format: functional, cell-based
Method in brief: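 MDA-231 cells grown on coverslips for 24 h, wounded by scraping with a micropipette tip, washed, then kept in fresh medium at 37 °C with compound at 10 μM final or DMSO. Photographed at 12 and 24 h. Remaining wound area measured. DMSO set to 0% inhibition. Mean ± SD of five independent experiments.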

[3] = target: Epithelial discoidin domain-containing receptor 1 (Homo sapiens) (UniProt Q08345); experiment: Inhibition of DDR1 at 1 uM
Chain of Epithelial discoidin domain-containing receptor 1 (Homo sapiens) (Q08345 whole entry, the tested form may be a part): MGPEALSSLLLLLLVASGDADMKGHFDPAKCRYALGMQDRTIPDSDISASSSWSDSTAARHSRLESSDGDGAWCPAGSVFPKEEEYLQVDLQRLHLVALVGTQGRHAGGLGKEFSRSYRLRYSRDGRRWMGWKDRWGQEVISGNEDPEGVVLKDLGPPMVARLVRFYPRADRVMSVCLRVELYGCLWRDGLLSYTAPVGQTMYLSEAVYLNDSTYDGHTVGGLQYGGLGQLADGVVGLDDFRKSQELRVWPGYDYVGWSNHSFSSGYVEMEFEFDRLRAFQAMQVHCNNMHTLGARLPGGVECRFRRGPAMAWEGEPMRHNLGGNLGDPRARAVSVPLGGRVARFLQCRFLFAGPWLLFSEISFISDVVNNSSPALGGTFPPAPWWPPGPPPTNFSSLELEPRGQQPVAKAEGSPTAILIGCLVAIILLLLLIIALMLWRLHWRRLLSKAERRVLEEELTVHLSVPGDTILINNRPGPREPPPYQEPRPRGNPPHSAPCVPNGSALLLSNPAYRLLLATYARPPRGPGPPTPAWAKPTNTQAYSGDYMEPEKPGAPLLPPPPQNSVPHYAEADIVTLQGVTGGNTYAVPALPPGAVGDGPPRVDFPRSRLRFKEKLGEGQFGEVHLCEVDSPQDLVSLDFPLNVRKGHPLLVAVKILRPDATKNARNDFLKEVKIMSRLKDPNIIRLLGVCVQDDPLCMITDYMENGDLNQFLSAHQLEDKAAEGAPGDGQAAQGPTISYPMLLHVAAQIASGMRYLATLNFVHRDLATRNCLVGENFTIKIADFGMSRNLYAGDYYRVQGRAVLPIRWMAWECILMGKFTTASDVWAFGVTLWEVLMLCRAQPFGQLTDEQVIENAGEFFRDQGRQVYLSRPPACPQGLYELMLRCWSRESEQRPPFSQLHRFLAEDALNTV

Mus musculus [4] = experiment: Apparent toxicity in SCID mouse xenografted with human MDA231 cells at 60 mg/kg, ip administered 3 times a week for a total of 9 doses; format: organism-based; design: dose 60 mg/kg, route intraperitoneal; details: in vivo
[5] = target: T1, Serine/threonine-protein kinase Sgk3 (Homo sapiens) (UniProt Q96BR1); experiment: Inhibition of SGK3 at 1 uM
T1 sequence (whole entry): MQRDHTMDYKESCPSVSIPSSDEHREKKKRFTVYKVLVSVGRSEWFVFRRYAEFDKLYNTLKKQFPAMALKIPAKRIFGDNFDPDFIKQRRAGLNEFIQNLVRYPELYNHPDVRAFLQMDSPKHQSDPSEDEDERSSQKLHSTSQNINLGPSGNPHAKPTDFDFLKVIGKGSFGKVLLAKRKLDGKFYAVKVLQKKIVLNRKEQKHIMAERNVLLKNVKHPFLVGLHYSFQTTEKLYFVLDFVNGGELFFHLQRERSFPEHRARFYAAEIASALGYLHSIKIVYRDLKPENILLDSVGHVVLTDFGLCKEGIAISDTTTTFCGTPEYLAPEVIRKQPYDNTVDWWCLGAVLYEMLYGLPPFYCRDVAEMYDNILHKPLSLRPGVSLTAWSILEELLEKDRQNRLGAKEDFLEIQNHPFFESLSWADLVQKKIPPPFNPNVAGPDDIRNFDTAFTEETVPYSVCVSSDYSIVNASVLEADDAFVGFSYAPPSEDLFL

Focal adhesion kinase 1 [6] = target: T2, Focal adhesion kinase 1 (Homo sapiens, UniProt Q05397); experiment: Inhibition of FAK phosphorylation in EGF-stimulated human MDA231 cells using [gamma32P]ATP as substrate at 50 uM after 2 hrs by scintillation counting; format: cell-based
Method in brief: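 MDA231 cells serum-starved overnight, treated with compound for 2 h, then stimulated with 20 ng/mL EGF for 30 min. Lysates immunoprecipitated with polyclonal anti-FAK. The immunocomplex was assayed in Hepes/MgCl2/MnCl2 buffer with 3 μCi/nmol [γ-32P]-ATP. Reactions stopped by boiling in SDS sample buffer. Bands excised after SDS-PAGE and counted by scintillation. Figure legend gives N = 4.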

Mus musculus [7] = experiment: Toxicity in SCID mouse xenografted with human MDA231 cells assessed as body weight loss at 60 mg/kg, ip administered 3 times a week for a total of 9 doses; format: organism-based; design: dose 60 mg/kg, route intraperitoneal; details: in vivo
MDA-MB-231 [8] = experiment: Antiinvasive activity in human MDA231 cells at 10 uM after 48 hrs by Matrigel matrix assay; format: functional
Method in brief: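 Serum-starved MDA-231 cells (30,000) placed with or without compound (10 μM) in the upper compartment of 8-µm Matrigel-coated Boyden chambers. Lower compartment held DMEM 0.2% BSA with 10% serum. Invasion ran 48 h, then invaded cells were fixed, stained and counted under a 40× objective. DMSO normalized to 0% inhibition. Mean ± SD, five experiments.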

[9] = target: Platelet-derived growth factor receptor beta (Homo sapiens) (UniProt P09619); experiment: Inhibition of PDGFRbeta at 1 uM
Chain of Platelet-derived growth factor receptor beta (Homo sapiens) (P09619 whole entry): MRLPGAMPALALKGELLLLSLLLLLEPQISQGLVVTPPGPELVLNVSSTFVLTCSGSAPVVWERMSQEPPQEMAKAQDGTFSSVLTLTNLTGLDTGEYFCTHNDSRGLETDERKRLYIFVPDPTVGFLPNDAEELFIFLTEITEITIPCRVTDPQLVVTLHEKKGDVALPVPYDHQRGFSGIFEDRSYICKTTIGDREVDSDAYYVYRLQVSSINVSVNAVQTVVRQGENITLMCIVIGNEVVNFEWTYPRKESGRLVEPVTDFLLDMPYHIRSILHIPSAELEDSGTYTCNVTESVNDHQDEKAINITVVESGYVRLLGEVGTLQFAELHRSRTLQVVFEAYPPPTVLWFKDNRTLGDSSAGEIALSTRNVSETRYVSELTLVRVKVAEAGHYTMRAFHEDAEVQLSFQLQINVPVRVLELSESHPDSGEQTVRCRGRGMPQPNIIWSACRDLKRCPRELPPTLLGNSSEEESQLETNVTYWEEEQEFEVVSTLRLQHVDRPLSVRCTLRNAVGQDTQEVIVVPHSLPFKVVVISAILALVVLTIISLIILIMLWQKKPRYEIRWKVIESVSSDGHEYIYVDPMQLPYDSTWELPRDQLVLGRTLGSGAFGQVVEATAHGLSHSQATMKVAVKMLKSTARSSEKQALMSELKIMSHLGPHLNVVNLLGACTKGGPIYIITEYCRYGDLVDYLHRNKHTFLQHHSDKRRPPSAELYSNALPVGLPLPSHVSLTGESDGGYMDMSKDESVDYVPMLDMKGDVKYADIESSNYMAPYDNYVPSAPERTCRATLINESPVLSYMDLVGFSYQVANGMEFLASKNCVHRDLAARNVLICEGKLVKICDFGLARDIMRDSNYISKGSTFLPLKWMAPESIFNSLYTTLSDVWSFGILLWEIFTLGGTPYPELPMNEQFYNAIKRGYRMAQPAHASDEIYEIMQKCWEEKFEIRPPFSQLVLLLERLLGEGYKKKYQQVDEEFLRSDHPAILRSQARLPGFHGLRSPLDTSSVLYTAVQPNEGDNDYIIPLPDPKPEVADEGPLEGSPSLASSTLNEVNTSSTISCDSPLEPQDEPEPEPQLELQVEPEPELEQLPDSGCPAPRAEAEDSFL

[10] = target: Protein kinase C alpha type (Homo sapiens, UniProt P17252); experiment: Inhibition of PKCalpha
[11] = target: RAC-alpha serine/threonine-protein kinase (Homo sapiens, UniProt P31749); experiment: Inhibition of AKT-1
Chain of RAC-alpha serine/threonine-protein kinase (P31749 whole entry): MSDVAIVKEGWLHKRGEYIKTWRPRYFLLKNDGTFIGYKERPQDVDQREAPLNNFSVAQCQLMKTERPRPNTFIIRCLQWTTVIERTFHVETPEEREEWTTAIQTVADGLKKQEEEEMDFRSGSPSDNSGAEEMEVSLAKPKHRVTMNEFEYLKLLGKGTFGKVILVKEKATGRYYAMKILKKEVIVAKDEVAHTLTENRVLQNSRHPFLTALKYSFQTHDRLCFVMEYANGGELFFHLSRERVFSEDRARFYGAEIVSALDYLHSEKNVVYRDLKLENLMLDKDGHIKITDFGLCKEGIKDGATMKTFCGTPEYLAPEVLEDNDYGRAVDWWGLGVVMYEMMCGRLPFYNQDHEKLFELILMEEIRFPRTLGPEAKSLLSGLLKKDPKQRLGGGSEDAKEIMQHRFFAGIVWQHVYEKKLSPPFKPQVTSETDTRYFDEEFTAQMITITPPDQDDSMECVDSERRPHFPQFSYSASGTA

Focal adhesion kinase 1 [12] = target: T2, Focal adhesion kinase 1; experiment: Inhibition of human recombinant full-length FAK using ATP and Poly Glu:Tyr as substrate after 4 hrs by luminescence analysis
Method in brief: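 Human recombinant full-length FAK incubated 4 h at room temperature in kinase buffer with ATP and Poly Glu:Tyr substrate, with or without compound at various concentrations.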
Target sequence in this assay (Q05397 whole entry): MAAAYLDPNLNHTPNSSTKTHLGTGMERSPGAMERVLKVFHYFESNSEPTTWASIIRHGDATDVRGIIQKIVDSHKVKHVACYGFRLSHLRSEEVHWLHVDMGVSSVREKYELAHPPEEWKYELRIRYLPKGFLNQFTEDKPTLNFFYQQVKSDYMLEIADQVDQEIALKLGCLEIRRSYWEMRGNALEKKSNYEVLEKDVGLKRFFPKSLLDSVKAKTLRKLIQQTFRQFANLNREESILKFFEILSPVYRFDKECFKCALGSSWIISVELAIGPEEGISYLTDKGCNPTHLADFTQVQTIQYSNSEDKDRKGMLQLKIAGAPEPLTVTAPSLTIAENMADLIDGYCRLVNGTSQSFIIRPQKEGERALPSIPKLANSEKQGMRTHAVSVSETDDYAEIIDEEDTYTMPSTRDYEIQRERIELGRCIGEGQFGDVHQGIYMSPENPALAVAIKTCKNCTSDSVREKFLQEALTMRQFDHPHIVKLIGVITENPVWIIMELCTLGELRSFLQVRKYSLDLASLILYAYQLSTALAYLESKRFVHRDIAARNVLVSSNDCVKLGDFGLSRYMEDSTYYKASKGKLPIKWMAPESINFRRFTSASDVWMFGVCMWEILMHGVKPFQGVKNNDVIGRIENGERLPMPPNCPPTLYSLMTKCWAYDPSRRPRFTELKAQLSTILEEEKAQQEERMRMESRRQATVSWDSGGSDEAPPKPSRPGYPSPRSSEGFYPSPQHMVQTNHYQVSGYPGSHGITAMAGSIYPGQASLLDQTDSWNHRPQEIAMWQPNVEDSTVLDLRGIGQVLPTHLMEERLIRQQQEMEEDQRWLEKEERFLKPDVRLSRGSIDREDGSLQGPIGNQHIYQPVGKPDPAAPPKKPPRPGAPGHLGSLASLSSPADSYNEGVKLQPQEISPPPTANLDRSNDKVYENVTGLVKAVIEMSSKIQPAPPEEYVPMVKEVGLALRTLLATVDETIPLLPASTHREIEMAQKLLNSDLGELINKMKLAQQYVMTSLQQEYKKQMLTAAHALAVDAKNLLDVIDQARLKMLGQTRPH

MDA-MB-231 [13] = experiment: Cytotoxicity against human MDA231 cells at 50 uM; format: functional, cell-based

Compound: O=c1c2ccccc2[se]n1-c1ccccc1 [EBSELEN]
- growth inhibition (GI) (MDA-MB-231 [1]): inactive
- inhibition (Cancer cell lines): inactive
- inhibition (MDA-MB-231 [2]): inactive
- inhibition [3]: 0%
- Activity (Mus musculus [4]): Non-toxic
- inhibition [5]: 0%
- inhibition (Focal adhesion kinase 1 [6]): inactive
- Activity (Mus musculus [7]): Non-toxic
- Activity (MDA-MB-231 [8]): inactive
- inhibition [9]: 0%

Compound: CC(=O)OC[C@H]1O[C@@H](NC(=O)CCCn2[se]c3ccccc3c2=O)[C@H](OC(C)=O)[C@@H](OC(C)=O)[C@@H]1OC(C)=O
- IC50 [10]: 740 nM
- IC50 [11]: 800 nM
- inhibition [3]: 0%
- IC50 (Focal adhesion kinase 1 [12]): 920 nM
- inhibition [5]: 0%
- inhibition [9]: 0%

Compound: O=C(CCCn1[se]c2ccccc2c1=O)N[C@@H]1O[C@H](CO)[C@@H](O)[C@H](O)[C@H]1O
- IC50 [10]: 730 nM
- IC50 [11]: 880 nM
- inhibition [3]: 0%
- IC50 (Focal adhesion kinase 1 [12]): 960 nM
- inhibition [5]: 0%
- inhibition [9]: 0%

Compound: CC(=O)OC[C@H]1O[C@@H](O[C@H]2[C@H](OC(C)=O)[C@@H](OC(C)=O)[C@H](n3[se]c4ccccc4c3=O)O[C@@H]2COC(C)=O)[C@H](OC(C)=O)[C@@H](OC(C)=O)[C@H]1OC(C)=O
- growth inhibition (GI) (MDA-MB-231 [1]): Active
- inhibition (Cancer cell lines): Active
- inhibition [3]: 0%
- Activity (Mus musculus [4]): Non-toxic
- Activity (MDA-MB-231 [13]): Active
- inhibition [5]: 0%
- Activity (Mus musculus [7]): Non-toxic
- inhibition [9]: 0%
